Reference: ChEMBL document CHEMBL1155814, “Structure-activity correlations for beta-phenethylamines at human trace amine receptor 1” (Bioorg Med Chem, 2008)
pEC50: −log10 of the molar value. The source made the active and inactive calls.

Tests used:
Format in all cases: functional, cell-based
[1] = target: T1, Trace amine-associated receptor 1 (Homo sapiens, UniProt Q96RJ0); test: (§1) Agonist activity at human trace amine associated receptor 1 expressed in RD-HGA16 CHO-K1 cells coexpressed with Galpha16 protein assessed as internal calcium mobilization by calcium 3 assay
T1 sequence (Q96RJ0 whole entry): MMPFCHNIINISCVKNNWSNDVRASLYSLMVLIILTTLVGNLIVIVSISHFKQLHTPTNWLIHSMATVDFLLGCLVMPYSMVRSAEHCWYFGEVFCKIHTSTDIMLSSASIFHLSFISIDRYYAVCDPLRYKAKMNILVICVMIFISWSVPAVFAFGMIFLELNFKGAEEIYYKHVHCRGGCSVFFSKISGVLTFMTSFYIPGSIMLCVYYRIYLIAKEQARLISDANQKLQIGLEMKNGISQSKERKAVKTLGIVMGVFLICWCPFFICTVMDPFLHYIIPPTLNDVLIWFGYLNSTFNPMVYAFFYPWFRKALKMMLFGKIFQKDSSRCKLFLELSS
In short: (§2)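 Unmodified human TAAR1 stably expressed in CHO cells carrying Galpha16 (RD-HGA16). Cells seeded at 30,000/well in HAM's F-12 with 10% FBS, 400 ug/mL hygromycin and 400 µg/mL geneticin, overnight at 37 °C, 5% CO2. Loaded 1 h at 37 °C with Calcium 3 dye at 1/3 kit strength. Basal signal recorded 13 sec before compound addition. Compounds tested at 7–8 concentrations in duplicate. A six-point β-PEA curve was run on each plate.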

[2] = target: T2, Trace amine-associated receptor 1 (Homo sapiens) (UniProt Q96RJ0); test: Agonist activity at human trace amine associated receptor 1 expressed in RD-HGA16 CHO-K1 cells coexpressed with Galpha16 protein assessed as internal calcium mobilization by calcium 3 assay relative to 2-phenylethanamine
T2 sequence (whole entry): T1 sequence (Q96RJ0 whole entry)
In short: as §2, with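 “strength. Fluorescence read from the bottom at 485/525 nm, 515 cutoff.” for “strength.”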

[3] = target: T1, Trace amine-associated receptor 1; test: Agonist activity at human trace amine associated receptor 1 expressed in AV12-664 cells coexpressed with rat GalphaS protein assessed as cAMP accumulation
[4] = target: T2, Trace amine-associated receptor 1 (Homo sapiens); test: Agonist activity at human trace amine associated receptor 1 expressed in AV12-664 cells coexpressed with rat […] protein assessed as cAMP accumulation relative to 2-phenylethanamine
[5] = target: T2, Trace amine-associated receptor 1 (Homo sapiens); test: as §1; in short: as §2

SMILES | pEC50 [1] | Emax [2] [%] | pEC50 [3] | Emax [4] [%] | Activity [5]
NCCc1cccc(C(F)(F)F)c1 | 5.40 | 69 | – | – | –
COc1cc(CCN)c(OC)cc1Br | 5.14 | 22 | – | – | –
CN(C)CCc1ccccc1 | 4.00 | – | 5.83 | 97.1 | –
Cc1ccccc1CCN | 6.45 | 97 | – | – | –
NCCc1ccccc1Cl | 7.11 | 72 | – | – | –
NCC1(c2ccccc2)CC1 | 5.30 | 79 | – | – | –
NCCc1ccc([N+](=O)[O-])cc1 | 3.78 | – | – | – | –
Cc1ccc(CCN)cc1 | 5.36 | 96 | – | – | –
COc1ccc(OC)c(CCN)c1 | 5.70 | 69 | – | – | –
CN(C)CCc1ccc(F)cc1 | 4.72 | 71 | – | – | –
CN(C)CCc1ccc(Br)cc1 | 4.61 | 40 | – | – | –
CC(C)(C)c1ccc(CCN)cc1 | 2.29 | – | – | – | –
NCCc1ccccc1 [PHENETHYLAMINE] | 6.89 | 100 | – | – | –
NCCc1ccccc1Br | 7.24 | 89 | – | – | –
NCCc1cccc(Cl)c1Cl | 5.94 | 84 | – | – | –
NCCc1ccc(F)cc1 | 6.13 | 81 | – | – | –
COc1cc(CCN)c(OC)cc1C | 5.19 | 36 | – | – | –
N[C@@H]1C[C@H]1c1ccccc1 (relative stereo) | 5.82 | 72 | – | – | –
CC(C)(N)Cc1ccccc1 [PHENTERMINE] | 5.26 | 68 | – | – | –
NCCc1cccc(Cl)c1 | 6.72 | 105 | – | – | –
COc1cc(F)c(CCN)c(F)c1 | 5.85 | 90 | – | – | –
NCCc1cccc(F)c1 | 6.82 | 93 | – | – | –
CN(C)CCc1ccccc1F | 5.89 | 75 | – | – | –

SMILES | pEC50 [1] | Emax [2] [%] | pEC50 [3] | Emax [4] [%] | Activity [5]
CN(C)CCc1ccccc1Br | 5.46 | 78 | – | – | –
NCCc1ccc2c(c1)OCO2 | 5.30 | 63 | – | – | –
CNCCc1ccc(F)cc1 | 5.98 | 63 | – | – | –
COc1ccc(CCN)cc1 | 5.22 | 106 | – | – | –
COc1cc(OC)c(OC)cc1CCN | – | – | – | – | inactive
NCCc1ccc(Cl)cc1 | 5.54 | 104 | – | – | –
CNCCc1ccc(Br)cc1 | 5.18 | 60 | – | – | –
CNCCc1ccccc1 | 6.41 | 69 | 6.60 | 93.4 | –
CNCCc1cccc(Cl)c1 | 6.30 | 77 | – | – | –
COc1cc(CCN)c(OC)cc1Cl | 5.43 | 30 | – | – | –
NCCc1ccccc1I | 6.99 | 109 | – | – | –
NCCc1c(Cl)cccc1Cl | 7.29 | 94 | – | – | –
CN(C)CCc1cccc(Cl)c1 | 5.22 | 62 | – | – | –
CN(C)CCc1cccc(F)c1 | 5.36 | 78 | – | – | –
CNCCc1ccc(Cl)cc1 | 5.13 | 67 | – | – | –
CC(C)C(CN)c1ccccc1 (stereo unspecified) | 5.00 | 46 | – | – | –
COc1cccc(CCN)c1 | 5.84 | 73 | – | – | –
NCCc1ccc(Cl)c(Cl)c1 | 5.46 | 78 | – | – | –
C[C@H](CN)c1ccccc1 | 6.89 | 104 | – | – | –
COc1ccccc1CCN | 6.84 | 95 | – | – | –
CNCCc1ccccc1Cl | 6.80 | 70 | – | – | –
NCCc1c(F)cc(O)cc1F | 6.12 | 103 | – | – | –
CNCCc1ccccc1Br | 6.69 | 93 | – | – | –

SMILES | pEC50 [1] | Emax [2] [%] | pEC50 [3] | Emax [4] [%] | Activity [5]
NCCc1ccc(C(F)(F)F)cc1 | 4.94 | 78 | – | – | –
C[C@@H](CN)c1ccccc1 | 6.44 | 97 | – | – | –
CCc1ccc(CCN)cc1 | 5.04 | 86 | – | – | –
NCCc1ccccc1F | 7.19 | 91 | – | – | –
NCCc1c(F)cccc1Cl | 6.51 | 94 | – | – | –
Cc1ccc(C)c(CCN)c1 | 6.42 | 84 | – | – | –
NCCc1cccc(Br)c1 | 6.40 | 75 | – | – | –
CN(C)CCc1ccccc1Cl | 6.16 | 79 | – | – | –
NCCc1cccc(O)c1 | 5.76 | 78 | – | – | –
NCCc1ccccc1O | 6.21 | 90 | – | – | –
C[C@@H](N)Cc1ccccc1 | – | 64 | – | – | –
CNCCc1cccc(F)c1 | 6.28 | 88 | – | – | –
CN(C)CCc1ccc(Cl)cc1 | 3.20 | 43 | – | – | –
CNCCc1cccc(Br)c1 | 5.97 | 71 | – | – | –
Cc1cccc(CCN)c1 | 6.20 | 93 | – | – | –
CCc1cc(OC)c(CCN)cc1OC | 5.19 | 32 | – | – | –
NCCc1ccc(O)cc1 [TYRAMINE] | 6.14 | 91 | – | – | –
CNCCc1ccccc1F | 6.93 | 75 | – | – | –
NCCc1ccc(Br)cc1 | 5.81 | 98 | – | – | –
CN(C)CCc1cccc(Br)c1 | 5.08 | 88 | – | – | –
NCC(c1ccccc1)c1ccccc1 | 5.47 | 70 | – | – | –
CC(C)(CN)c1ccccc1 | 5.10 | 70 | – | – | –
C[C@H](N)Cc1ccccc1 | – | 74 | – | – | –
